This note sets out measurements from ChEMBL document CHEMBL4321820, “Identification and Optimization of Mechanism-Based Fluoroallylamine Inhibitors of Lysyl Oxidase-like 2/3” (J Med Chem, 2019).

A short description of series [1]: Stability in dog microsomes assessed as half life. Format: ADME, Canis lupus familiaris, Microsome.
Series [2] can be described thus: Protein binding in rat plasma. Format: ADME, cell-free. The following applies: read-out: PPB (converted).
The nature of series [3]: Stability in rat plasma assessed as half life. Format: ADME, cell-free.
Series [4] concerns the target T1, Lysyl oxidase homolog 2 (Rattus norvegicus, UniProt B5DF27).
T1 sequence (B5DF27 whole entry): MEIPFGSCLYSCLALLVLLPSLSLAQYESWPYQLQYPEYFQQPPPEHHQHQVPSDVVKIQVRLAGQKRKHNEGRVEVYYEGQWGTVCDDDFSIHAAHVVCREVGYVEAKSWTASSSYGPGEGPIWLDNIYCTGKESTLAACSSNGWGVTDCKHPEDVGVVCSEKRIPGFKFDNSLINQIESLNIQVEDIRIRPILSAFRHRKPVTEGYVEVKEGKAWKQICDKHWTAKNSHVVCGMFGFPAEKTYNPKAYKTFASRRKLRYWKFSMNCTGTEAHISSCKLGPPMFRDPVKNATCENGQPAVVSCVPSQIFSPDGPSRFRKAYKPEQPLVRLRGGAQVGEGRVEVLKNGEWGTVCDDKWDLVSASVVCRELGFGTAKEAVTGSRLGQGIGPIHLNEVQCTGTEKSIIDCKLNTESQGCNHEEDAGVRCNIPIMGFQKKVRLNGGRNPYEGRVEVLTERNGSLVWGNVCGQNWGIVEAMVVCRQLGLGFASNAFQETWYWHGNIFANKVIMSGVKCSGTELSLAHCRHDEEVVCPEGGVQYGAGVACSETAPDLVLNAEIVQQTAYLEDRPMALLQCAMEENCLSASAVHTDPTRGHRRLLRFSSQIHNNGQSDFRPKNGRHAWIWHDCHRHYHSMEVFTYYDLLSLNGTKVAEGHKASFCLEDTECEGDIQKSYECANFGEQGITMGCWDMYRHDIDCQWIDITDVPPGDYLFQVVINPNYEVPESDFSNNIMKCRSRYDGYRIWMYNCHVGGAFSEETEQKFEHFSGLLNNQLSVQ
The series can be described thus: Inhibition of recombinant rat LOLX2 using putrescine as substrate preincubated with enzyme for 30 mins followed by substrate addition and measured every 2.5 mins for 30 mins by Amplex-Red oxidation assay.

Series [5] can be described thus: Stability in dog plasma assessed as half life. Format: ADME, cell-free, Canis lupus familiaris.
Series [6] concerns the target T2, Protein-lysine 6-oxidase (Homo sapiens, UniProt P28300).
T2 sequence (P28300 whole entry): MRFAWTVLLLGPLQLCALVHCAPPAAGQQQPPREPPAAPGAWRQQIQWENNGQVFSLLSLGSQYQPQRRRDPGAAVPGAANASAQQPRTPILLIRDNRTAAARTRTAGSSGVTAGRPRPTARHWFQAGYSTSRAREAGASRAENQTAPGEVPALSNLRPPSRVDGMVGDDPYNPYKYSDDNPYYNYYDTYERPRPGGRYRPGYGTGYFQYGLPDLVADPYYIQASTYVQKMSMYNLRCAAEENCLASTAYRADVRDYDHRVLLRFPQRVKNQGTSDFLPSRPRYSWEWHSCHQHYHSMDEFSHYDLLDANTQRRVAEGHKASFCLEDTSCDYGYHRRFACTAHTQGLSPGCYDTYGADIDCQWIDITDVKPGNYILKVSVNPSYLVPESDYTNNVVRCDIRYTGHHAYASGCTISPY
The series can be described thus: Inhibition of LOX in human IMR90 cells using putrescine as substrate preincubated with enzyme for 30 mins followed by substrate addition and measured every 2.5 mins for 30 mins by Amplex-Red oxidation assay. It counts as cell-based. In outline:
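IMR90 fibroblasts grown in MEM/10% FBS to 80% confluence, then 48-72 h in phenol-red-free 0.1% FBS medium. Conditioned medium concentrated 40-fold (10 kDa). LOX and LOXL2 separated on a 50 kDa filter in 6 M urea/borate, then diluted back to 1.2 M urea. Preincubated 30 min at 37 °C with compound; Amplex Red/HRP/putrescine readout every 2.5 min over 30 min.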

Series [7] addresses T3, Protein-lysine 6-oxidase (Mus musculus, UniProt P28301).
T3 sequence (P28301 whole entry): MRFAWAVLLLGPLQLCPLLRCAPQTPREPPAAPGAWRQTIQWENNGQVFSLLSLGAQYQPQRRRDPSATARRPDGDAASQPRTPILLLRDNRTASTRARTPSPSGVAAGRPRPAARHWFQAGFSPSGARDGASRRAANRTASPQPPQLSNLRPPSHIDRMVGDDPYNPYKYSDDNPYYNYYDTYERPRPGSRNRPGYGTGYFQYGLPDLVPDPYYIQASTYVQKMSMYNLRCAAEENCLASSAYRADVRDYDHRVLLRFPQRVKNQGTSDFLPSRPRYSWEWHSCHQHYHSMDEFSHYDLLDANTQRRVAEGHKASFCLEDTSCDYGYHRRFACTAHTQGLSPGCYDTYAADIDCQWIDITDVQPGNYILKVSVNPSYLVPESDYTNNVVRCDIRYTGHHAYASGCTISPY
The series can be described thus: Inhibition of LOX in mouse lung fibroblast cells using putrescine as substrate preincubated with enzyme for 30 mins followed by substrate addition and measured every 2.5 mins for 30 mins by Amplex-Red oxidation assay. In outline: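 LOX from conditioned medium of fibroblasts cultured from homogenized mouse lung, concentrated and isolated as for the human fibroblast enzyme, in 1.2 M urea/50 mM borate pH 8.2. 30 min preincubation with compound at 37 °C, then Amplex Red/HRP plus putrescine; fluorescence read every 2.5 min for 30 min.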

The test system of series [8] is Mus musculus. The series can be described thus: Effect on plasma ALT level in CCl4-induced BALB/c mouse model of liver fibrosis at 5 to 15 mg/kg, po administered once daily at week 4 to 6. Format: ADME, organism-based. The following applies: in vivo. The method in brief: (§1)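 CCl4 liver fibrosis in female BALB/c mice: CCl4 i.p. (1 mL/kg 25% in olive oil) twice weekly for 6 weeks, sacrifice 48 h after final injection. Oral once-daily dosing weeks 1-6 or weeks 4-6; imatinib 50 mg/kg daily weeks 1-6. ALT and AST measured in plasma.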

In series [9] the test system is Mus musculus. The series can be described thus: Antifibrotic activity in bleomycin-induced C57BL/6 mouse model of lung fibrosis assessed as reduction in Ashcroft score at 15 mg/kg, ip administered on day 7 to 27 measured on day 28 by H and E staining based microscopy. It counts as functional, organism-based. The method in brief:
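Female C57BL/6 mice, 6-8 weeks old, under isoflurane received intranasal bleomycin sulphate 0.05 U/mouse in PBS; controls got PBS. Once-daily i.p. treatment days 7-27, n=12/group; imatinib 50 mg/kg i.p. as comparator. Sacrifice at day 28; lung fibrosis scored by Ashcroft score.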

The test system of series [10] is Mus musculus. The series can be described thus: Effect on plasma AST level in CCl4-induced BALB/c mouse model of liver fibrosis at 15 mg/kg, po administered once daily for 6 weeks. The following applies: in vivo, 1008 h. It counts as ADME, organism-based. The method in brief:
as §1

Calls of active or inactive are those of the source. The calls are words filed in the database; no cut-off is given here.

As for `Cc1c(-c2cccc(S(=O)(=O)N(C)C)c2)c2cc(C(=O)O)ccc2n1C/C(F)=C/CN.Cl`, the results for the half-life in series [1], in [3] and in [5] were over 1.5 h, over 2 h and over 2 h, respectively. The fraction unbound in [2] was 0.12. The IC50 (as a rule, the concentration that inhibits the measured activity by half) in [4] came out at 6 nM; in [6], 1260 nM; in series [7], 1750 nM.

Take `CCOC(=O)c1ccc2c(c1)c(-c1cccc(S(=O)(=O)N(C)C)c1)c(C)n2C/C(F)=C/CN.Cl`: the Activity result in series [8] and in [10] was “Non-Toxic” in each case. Further, the inhibition entry in series [9] was “Active”.
